According to ChEMBL document CHEMBL1156524, “Profiling the enzymatic properties and inhibition of human complement factor B” (J Biol Chem, 2007):
Calls of active or inactive are those of the source. The calls are words filed in the database; no cut-off is given here. Residues, ends and D or L forms follow the SMILES beside them.

Experiments:
Homo sapiens [1] = species: Homo sapiens; assay: Inhibition of human C3bBb convertase assessed as C3 cleavage at 1 mM after 30 mins by 7% gel analysis
Summary of the method: (§1)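 Native C3 convertase formed in situ: C3 (10 µg), human factor B (0.5 µg) and factor D (0.05 µg) incubated 30 min at 37 °C in 32 µL PBS pH 7.4 with 1 mM MgCl2 and 154 mM NaCl, plus buffer or inhibitor (0.25–1.0 mM). Cleavage of C3 to C3a read by SDS-PAGE, 2.5 µg C3/well on 7% gel and 5 µg C3/well on 12% gel.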

Homo sapiens [2] = species: Homo sapiens; assay: Inhibition of human C3bBb convertase assessed as C3 cleavage at 1 mM after 30 mins by 12% gel analysis; summary of the method: as §1
Homo sapiens [3] = species: Homo sapiens; assay: Inhibition of human C3bBb convertase assessed as C3 cleavage after 30 mins by 12% gel analysis
Summary of the method: (§2)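 Native convertase assembled in situ: C3 10 µg, factor B 0.5 µg and factor D 0.05 µg, 30 min at 37 °C in PBS pH 7.4 with 1 mM MgCl2 and 154 mM NaCl. Inhibitor at 0.25, 0.5 and 1.0 mM; leupeptin and PMSF at 1.0 mM as controls. C3 to C3a cleavage read on 7% or 12% gels.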

Complement factor B [4] = molecular target: T1, Complement factor B (Homo sapiens, UniProt P00751); assay: Inhibition of human C3 convertase assessed as C3a formation after 30 mins by 12% gel analysis
T1 sequence (P00751 whole entry): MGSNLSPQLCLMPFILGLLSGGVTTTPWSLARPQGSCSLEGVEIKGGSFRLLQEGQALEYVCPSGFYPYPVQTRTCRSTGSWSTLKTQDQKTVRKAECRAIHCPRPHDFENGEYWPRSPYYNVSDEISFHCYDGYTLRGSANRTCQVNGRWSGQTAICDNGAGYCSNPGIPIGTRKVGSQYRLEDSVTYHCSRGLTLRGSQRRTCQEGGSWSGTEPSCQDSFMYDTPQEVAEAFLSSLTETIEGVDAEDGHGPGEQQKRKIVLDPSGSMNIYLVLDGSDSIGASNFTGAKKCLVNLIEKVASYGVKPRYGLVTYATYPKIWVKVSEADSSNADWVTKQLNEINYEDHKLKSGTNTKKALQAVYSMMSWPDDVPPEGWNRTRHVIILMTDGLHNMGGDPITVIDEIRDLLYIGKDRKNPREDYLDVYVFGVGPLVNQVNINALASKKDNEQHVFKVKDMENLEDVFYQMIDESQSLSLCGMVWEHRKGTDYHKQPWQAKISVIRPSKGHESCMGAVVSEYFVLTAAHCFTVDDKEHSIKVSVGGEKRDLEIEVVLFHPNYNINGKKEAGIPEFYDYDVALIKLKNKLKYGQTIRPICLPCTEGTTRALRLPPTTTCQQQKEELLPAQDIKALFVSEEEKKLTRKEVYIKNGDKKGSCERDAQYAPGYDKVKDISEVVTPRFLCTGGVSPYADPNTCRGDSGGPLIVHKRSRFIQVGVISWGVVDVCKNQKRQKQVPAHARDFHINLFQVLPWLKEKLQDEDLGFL
Summary of the method: (§3)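 Convertase (CVF.Bb) preformed from cobra venom factor 12 µg, factor B 8 µg and factor D 0.2 µg in PBS pH 7.4 with 1 mM MgCl2, 1 h at 37 °C, then diluted with PBS containing 20 mM EDTA. C3 10 µg plus convertase incubated 30 min at 37 °C in PBS pH 7.4 with buffer or inhibitor at 0.01–0.5 mM. C3a formation read on gels loaded with 2.5 µg C3/well (7%) or 5.0 µg (12%).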

Complement factor B [5] = molecular target: T1, Complement factor B; assay: Inhibition of human complement factor B assessed as cleavage of C3 convertase to C3b at pH 10.2
Summary of the method: (§4)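 Purified factor B 4 µg with C3 10 µg, 3 h at 37 °C in 100 mM glycine-HCl pH 10.2 with 154 mM NaCl. Buffer or inhibitor at 0.01, 0.1, 0.25 or 0.5 mM. C3 cleavage products resolved on 7% and 12% gels.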

Complement factor B [6] = molecular target: T1, Complement factor B; assay: Inhibition of human complement factor B at 100 uM
Summary of the method: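 Competition format: 50 nM factor B with 100 µM inhibitor and Ac-SHLGLAR-pNA at 0.5, 2.5, 5 or 10 mM, in 100 mM glycine-HCl pH 9.5 at 37 °C. Absorbance increase followed at 405 nm.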

[7] = Inhibition of trypsin mediated cleavage of AcSHLGLAR-pNA
Summary of the method: (§5)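 Ac-SHLGLAR-pNA at 0.5 mM final in 10 mM Hepes, 10 mM Tris, 150 mM NaCl, 0.1% PEG, pH 7.4; 150 µL wells; read at 405 nm, 37 °C. Trypsin at 133 nM final, inhibitor at eleven 2-fold dilutions from 26.6 µM, in triplicate. Thrombin at 0.5 U per well, inhibitor at eleven 2-fold dilutions from 666 µM, in duplicate.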

Complement factor B [8] = molecular target: T1, Complement factor B; assay: Inhibition of human complement factor B
Summary of the method: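 Chromogenic assay: 50 nM factor B, 0.5 mM Ac-SHLGLAR-pNA, 100 mM glycine-HCl pH 9.5, 37 °C. Eleven inhibitor concentrations from 1 µM to 1 mM. pNA release monitored at 405 nm; buffer alone as positive control.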

Complement factor B [9] = molecular target: T1, Complement factor B; assay: Inhibition of human C3 convertase assessed as C3a formation after 30 mins by 7% gel analysis; summary of the method: as §3
Complement factor B [10] = molecular target: T1, Complement factor B; assay: Inhibition of human complement factor B assessed as […] at pH 10.2; summary of the method: as §4
[11] = Inhibition of thrombin mediated cleavage of AcSHLGLAR-pNA; summary of the method: as §5
Homo sapiens [12] = species: Homo sapiens; assay: Inhibition of human C3bBb convertase assessed as C3 cleavage after 30 mins by 7% gel analysis; summary of the method: as §2

Structure (SMILES) | Activity (Homo sapiens [1]) | Activity (Homo sapiens [2]) | Activity (Homo sapiens [3]) | Activity (Complement factor B [4]) | Activity (Complement factor B [5]) | Activity (Complement factor B [6]) | IC50 [7] [µM] | IC50 (Complement factor B [8]) [µM] | Activity (Complement factor B [9]) | Activity (Complement factor B [10]) | IC50 [11] [µM] | Activity (Homo sapiens [12])
CC(=O)N[C@@H](CC(C)C)C(=O)N[C@@H](CC(C)C)C(=O)N[C@H](C=O)CCCNC(=N)N | inactive | inactive |  |  |  |  |  |  |  |  |  | 
O=S(=O)(F)Cc1ccccc1 | inactive | inactive |  |  |  |  |  |  |  |  |  | 
CC(=O)N[C@@H](CO)C(=O)N[C@@H](Cc1cnc[nH]1)C(=O)N[C@@H](CC(C)C)C(=O)NCC(=O)N[C@@H](CC(C)C)C(=O)N[C@@H](C)C(=O)N[C@H](C=O)CCCNC(=N)N (Ac-SHLGLAR-aldehyde) |  |  | Dose-dependent effect | Dose-dependent effect | Active | Dose-dependent effect | 716 | 19 | Dose-dependent effect | Dose-dependent effect | 24 | Dose-dependent effect
